For experiment [1], the target named is Glucocorticoid receptor (Rattus norvegicus) (UniProt P06536). The following applies: filed as partial agonist.
The target in experiment [2] is T1, Glucocorticoid receptor (Rattus norvegicus) (UniProt P06536).
T1 sequence (whole entry): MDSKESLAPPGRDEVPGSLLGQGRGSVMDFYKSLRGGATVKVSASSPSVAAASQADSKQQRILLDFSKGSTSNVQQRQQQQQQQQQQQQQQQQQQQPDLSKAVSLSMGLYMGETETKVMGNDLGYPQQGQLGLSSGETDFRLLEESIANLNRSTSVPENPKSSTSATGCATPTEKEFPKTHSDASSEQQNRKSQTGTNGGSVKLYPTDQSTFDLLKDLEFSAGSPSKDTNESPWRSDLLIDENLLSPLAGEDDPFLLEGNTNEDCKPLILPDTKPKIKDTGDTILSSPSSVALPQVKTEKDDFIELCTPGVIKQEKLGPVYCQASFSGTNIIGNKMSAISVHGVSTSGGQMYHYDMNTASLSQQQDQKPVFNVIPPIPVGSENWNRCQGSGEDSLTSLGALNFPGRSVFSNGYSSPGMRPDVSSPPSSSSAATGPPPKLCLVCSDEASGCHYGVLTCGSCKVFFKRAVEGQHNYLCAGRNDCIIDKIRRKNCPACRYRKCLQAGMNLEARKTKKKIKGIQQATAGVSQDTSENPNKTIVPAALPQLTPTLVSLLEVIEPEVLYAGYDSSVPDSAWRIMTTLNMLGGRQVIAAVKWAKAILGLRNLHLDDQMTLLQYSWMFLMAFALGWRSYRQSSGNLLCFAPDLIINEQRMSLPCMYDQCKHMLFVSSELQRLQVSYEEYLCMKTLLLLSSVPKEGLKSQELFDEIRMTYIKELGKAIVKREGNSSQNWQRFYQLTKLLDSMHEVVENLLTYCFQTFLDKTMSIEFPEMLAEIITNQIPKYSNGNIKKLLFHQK
The experiment can be described thus: Relative affinity [Ka compound/Ka Dex] for glucocorticoid receptors in cell-free competition assay. Put shortly: (§1)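 Competition with [3H]Dex for glucocorticoid receptors, in HTC cell cytosol (0 °C) or in intact HTC cells (30 min, 37 °C). Relative affinity is the ratio of Dex to steroid concentrations giving 50% inhibition of [3H]Dex binding, corrected by the Rodbard method for partial receptor occupancy by uncompeted [3H]Dex. Averages of 2–4 experiments.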

In experiment [3] the target is T1, Glucocorticoid receptor (Rattus norvegicus). Nature of the experiment: Relative affinity [Ka compound/Ka Dex] for glucocorticoid receptors in whole-cell competition assay. In a few lines: as §1
Experiment [4] shares this target. Nature of the experiment: Dex-NCS incubation on the subsequent inhibition of exchange binding with [3H]dexamethasone measured at pH 7.6 at 1h. The following applies: concentration not given here. Put shortly: (§2)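 Crude HTC cytosol receptors in TAPS buffer were preincubated 3 h at 0 °C with Dex-NCS (290 or 580 nM) or cortisol (60 or 120 nM). Activated charcoal then removed free steroid and inactivated steroid-free receptors. Cytosol was adjusted to 1.9×10^-8 M [3H]Dex ± 575-fold unlabeled Dex and incubated for the stated times at 0 °C, final pH 8.8 or 7.6. Bound steroid was charcoal-separated; specific = total − nonspecific. Cortisol preincubation defined exchangeable binding. Run in duplicate; mean (SD, n).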

The target is the same in experiment [5]. The experiment can be described thus: Dex-NCS incubation on the subsequent inhibition of exchange binding with [3H]dexamethasone measured at pH 8.8 at 1h. The following applies: concentration not given here. Put shortly: as §2
Experiment [6] has the same target. Nature of the experiment: Dex-NCS incubation on the subsequent inhibition of exchange binding with [3H]Dexamethasone measured at pH 7.6 at 20h. The note with it: concentration not given here. In a few lines:
as §2

Experiment [7] shares this target. The experiment can be described thus: Dex-NCS incubation on the subsequent inhibition of exchange binding with [3H]dexamethasone measured at pH 8.8 at 3h. The note with it: concentration not given here. Put shortly: as §2
Experiment [8] shares this target. The experiment can be described thus: Dex-NCS incubation on the subsequent inhibition of exchange binding with [3H]dexamethasone measured at pH 7.6 at 5h. The following applies: concentration not given here. Put shortly: as §2
The target is the same in experiment [9]. The experiment can be described thus: Dex-NCS incubation on the subsequent inhibition of exchange binding with [3H]dexamethasone measured at pH 8.8 at 5h. The note with it: concentration not given here. Put shortly: as §2
Experiment [10] has the same target. The experiment can be described thus: Dex-NCS incubation on the subsequent inhibition of exchange binding with [3H]dexamethasone measured at pH 7.6 at 3h. The following applies: concentration not given here. In a few lines:
as §2

This note sets out measurements from ChEMBL document CHEMBL1125707, “Dexamethasone 21-(beta-isothiocyanatoethyl) thioether: a new affinity label for glucocorticoid receptors” (J Med Chem, 1991).

Molecules are shown by their SMILES.

Take `C[C@@H]1CC2C3CCC4=CC(=O)C=C[C@]4(C)[C@@]3(F)[C@@H](O)C[C@]2(C)[C@@]1(O)C(=O)CBr` (some centres not stated): the Agonist result in [1] was “Partial agonist”. Moreover, the Relative affinity in [2] was 0.021; in [3] it was 0.063.
Consider `C[C@@H]1CC2C3CCC4=CC(=O)C=C[C@]4(C)[C@@]3(F)[C@@H](O)C[C@]2(C)[C@@]1(O)C(=O)COC(=O)c1c(C(F)(F)F)cccc1C(F)(F)F` (some centres not stated), for which the results for the Relative affinity in [2] and in [3] were 0.079 and 0.0087, respectively.
In general, inhibition refers to the percentage by which the read-out fell short of the control. A lower inhibition goes with little suppression. Turning to `C[C@@H]1CC2C3CCC4=CC(=O)C=C[C@]4(C)[C@@]3(F)[C@@H](O)C[C@]2(C)[C@@]1(O)C(=O)CSCCN=C=S` (some centres not stated), the inhibition in experiment [4] came out at 63.2%; in experiment [5] it was 43.8%; in [6], 45.7%; in experiment [7] it was 37%; in [8] it was 56.6%; in [9], 34.1%. In experiment [10], this molecule displayed an inhibition of 60.5%.
